In brackets after ≈: the same amount, converted by molar mass. Bridge positions count the residues as written; N and C are the ends. Square brackets hold non-standard residues; d marks the D form. Peptide text beside a SMILES is read from it. * marks the point of attachment. Bip = N[C@@H](Cc1ccc(-c2ccccc2)cc1)C(=O)O; dBip = N[C@H](Cc1ccc(-c2ccccc2)cc1)C(=O)O; dDab = NCC[C@@H](N)C(=O)O; Octanoyl = CCCCCCCC(=O)*; Dab = NCC[C@H](N)C(=O)O
Tests used:
[1] = test system: Klebsiella pneumoniae; assay: Antibacterial activity against Klebsiella pneumoniae ATCC BAA-2146 expressing NDM-1 after 18 hrs by 2 fold serial dilution method; format: functional; details: ATCC BAA-2146, 18 h
Method in brief: (§1)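 Overnight cultures at 37 °C in nutrient or Mueller Hinton broth with shaking were diluted 50-fold in MHB and grown 1.5–3 h to mid-log phase. The inoculum was 5×10^5 CFU/mL in MHB. Compounds were 2-fold serially diluted, final 32 to 0.015 μg/mL. After 18 h at 37 °C, the MIC was read visually as the lowest concentration with no visible growth.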

[2] = test system: Acinetobacter baumannii; assay: Antibacterial activity against clinical isolate carbapenem and polymyxin resistant Acinetobacter baumannii Ptyela 100734512:2 after 18 hrs by 2 fold serial dilution method; format: functional; details: Ptyela 100734512:2, 18 h
Method in brief: (§2)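 Polymyxin-resistant clinical isolates were grown overnight at 37 °C in NB or MHB with shaking, diluted 50-fold in MHB and grown 1.5–3 h to mid-log phase. The inoculum was 5×10^5 CFU/mL. Compounds were 2-fold broth serial dilutions, final 32 to 0.015 μg/mL; the polymyxin controls ran 128–0.06 μg/mL. The MIC was the lowest concentration with no visible growth after 18 h at 37 °C.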

[3] = test system: Klebsiella pneumoniae; assay: Antibacterial activity against Klebsiella pneumoniae ATCC 13883 after 18 hrs by 2 fold serial dilution method; format: functional; details: ATCC 13883, 18 h
Method in brief: (§3)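 Overnight cultures in nutrient or Mueller Hinton broth at 37 °C with shaking, diluted 50-fold into fresh MHB and grown 1.5–3 h to mid-log. Inoculum 5×10^5 CFU/mL in 2-fold serial dilutions, final range 32 to 0.015 μg/mL. MIC read visually after 18 h at 37 °C as the lowest concentration with no visible growth.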

[4] = test system: Staphylococcus aureus; assay: microbe, parasite or virus in culture; details: ATCC 25923, 18 h
[5] = test system: Pseudomonas aeruginosa; assay: Antibacterial activity against Pseudomonas aeruginosa ATCC 27853 after 18 hrs by 2 fold serial dilution method; format: functional; details: ATCC 27853, 18 h; method in brief: as §3
[6] = test system: Escherichia coli; assay: Antibacterial activity against Escherichia coli ATCC 25922 after 18 hrs by 2 fold serial dilution method; format: functional; details: ATCC 25922, 18 h; method in brief: as §3
[7] = test system: Klebsiella pneumoniae; assay: Antibacterial activity against multidrug resistant Klebsiella pneumoniae ATCC 700603 after 18 hrs by 2 fold serial dilution method; format: functional; details: Klebsiella pneumoniae, 700603, 18 h; method in brief: as §1
[8] = Cytotoxicity against human HepG2 cells after 24 hrs by resazurin assay; format: cell-based; details: HepG2 cells
[9] = test system: Pseudomonas aeruginosa; assay: Antibacterial activity against clinical isolate polymyxin resistant Pseudomonas aeruginosa PA9704 after 18 hrs by 2 fold serial dilution method; format: functional; details: PA9704, 18 h; method in brief: as §2
[10] = test system: Pseudomonas aeruginosa; assay: Antibacterial activity against clinical isolate polymyxin resistant Pseudomonas aeruginosa FADDI-PA070 after 18 hrs by 2 fold serial dilution method; format: functional; details: FADDI-PA070, 18 h; method in brief: as §2
[11] = test system: Acinetobacter baumannii; assay: Antibacterial activity against Acinetobacter baumannii ATCC 19606 after 18 hrs by 2 fold serial dilution method; format: functional; details: ATCC 19606, 18 h; method in brief: as §3
[12] = test system: Klebsiella pneumoniae; assay: Antibacterial activity against clinical isolate carbapenem and polymyxin resistant Klebsiella pneumoniae Koprana 100650661:1 after 18 hrs by 2 fold serial dilution method; format: functional; details: Koprana 100650661:1, 18 h; method in brief: as §2
[13] = test system: Klebsiella pneumoniae; assay: Antibacterial activity against clinical isolate carbapenem and polymyxin resistant Klebsiella pneumoniae 138-16357-20362 after 18 hrs by 2 fold serial dilution method; format: functional; details: 138-16357-20362, 18 h; method in brief: as §2

Row | SMILES | MIC [1] | MIC [2] | MIC [3] | MIC [4] | MIC [5] | MIC [6] | MIC [7] | CC50 at 24 h [8] | MIC [9] | MIC [10] | MIC [11] | MIC [12] | MIC [13]
1 | CCCCCCCC(=O)N[C@@H](CCN)C(=O)N[C@H](C(=O)N[C@@H](CCN)C(=O)N[C@H]1CCNC(=O)[C@H]([C@@H](C)O)NC(=O)[C@H](CCN)NC(=O)[C@H](CCN)NC(=O)[C@H](CC(C)C)NC(=O)[C@@H](Cc2ccccc2)NC(=O)[C@H](CCNC(=O)[C@@H](N)CCCNC(=N)N)NC1=O)[C@@H](C)O (Octanoyl-[Dab]T[Dab][Dab][Dab](Arg)[dF]L[Dab][Dab]T; lactam 4-C) | 16 µg/mL (≈ 11.9 µM) | > 32 µg/mL | 32 µg/mL (≈ 23.8 µM) | > 32 µg/mL | 32 µg/mL (≈ 23.8 µM) | 32 µg/mL (≈ 23.8 µM) | 16 µg/mL (≈ 11.9 µM) | > 300 µM | > 32 µg/mL | > 32 µg/mL | 32 µg/mL (≈ 23.8 µM) | > 32 µg/mL | > 32 µg/mL
2 | CCCCCCCC(=O)N[C@H](CCN)C(=O)N[C@H](C(=O)NCC(=O)N[C@H]1CCNC(=O)[C@H]([C@@H](C)O)NC(=O)[C@H](CCN)NC(=O)[C@H](CCN)NC(=O)[C@H](CC(C)C)NC(=O)[C@@H](Cc2ccccc2)NC(=O)[C@H](CCN)NC1=O)[C@@H](C)O (Octanoyl-[dDab]TG[Dab][Dab][dF]L[Dab][Dab]T; lactam 4-C) | 32 µg/mL (≈ 27.9 µM) | > 32 µg/mL | > 32 µg/mL | > 64 µg/mL | 16 µg/mL (≈ 14 µM) | > 32 µg/mL | 8 µg/mL (≈ 6.98 µM) | > 300 µM | > 32 µg/mL | > 32 µg/mL | > 64 µg/mL | > 32 µg/mL | > 32 µg/mL
3 | CCCCCCCC(=O)NCC(=O)N[C@@H](CCN)C(=O)N[C@H](C(=O)N[C@H]1CCNC(=O)[C@H]([C@@H](C)O)NC(=O)[C@H](CCN)NC(=O)[C@H](CCN)NC(=O)[C@H](CC(C)C)NC(=O)[C@@H](Cc2ccccc2)NC(=O)[C@H](CCN)NC1=O)[C@@H](C)O (Octanoyl-G[Dab]T[Dab][Dab][dF]L[Dab][Dab]T; lactam 4-C) | 16 µg/mL (≈ 14 µM) | > 32 µg/mL | 32 µg/mL (≈ 27.9 µM) | > 32 µg/mL | 2 µg/mL (≈ 1.74 µM) | 16 µg/mL (≈ 14 µM) | 8 µg/mL (≈ 6.98 µM) | > 300 µM | > 32 µg/mL | > 32 µg/mL | > 32 µg/mL | > 32 µg/mL | > 32 µg/mL
4 | CCCCCCCC(=O)N[C@@H](CCN)C(=O)N[C@H](C(=O)N[C@@H](CCN)C(=O)N[C@H]1CCNC(=O)[C@H]([C@@H](C)O)NC(=O)[C@H](CCN)NC(=O)[C@H](CCN)NC(=O)[C@H](Cc2ccc(-c3ccccc3)cc2)NC(=O)[C@@H](Cc2ccccc2)NC(=O)[C@H](CCN)NC1=O)[C@@H](C)O (Octanoyl-[Dab]T[Dab][Dab][Dab][dF][Bip][Dab][Dab]T; lactam 4-C) | 1 µg/mL (≈ 0.769 µM) | 32 µg/mL (≈ 24.6 µM) | 4 µg/mL (≈ 3.08 µM) | 8 µg/mL (≈ 6.16 µM) | 2 µg/mL (≈ 1.54 µM) | 1 µg/mL (≈ 0.769 µM) | 2 µg/mL (≈ 1.54 µM) | 117 µM | 16 µg/mL (≈ 12.3 µM) | 16 µg/mL (≈ 12.3 µM) | 1 µg/mL (≈ 0.769 µM) | 32 µg/mL (≈ 24.6 µM) | > 32 µg/mL
5 | CCCCCCCC(=O)N[C@@H](CCN)C(=O)N[C@H](C(=O)N[C@@H](CCN)C(=O)N[C@H]1CCNC(=O)[C@H]([C@@H](C)O)NC(=O)[C@H](CCN)NC(=O)[C@H](CCN)NC(=O)[C@H](CC(C)C)NC(=O)[C@@H](Cc2ccc(-c3ccccc3)cc2)NC(=O)[C@H](CCN)NC1=O)[C@@H](C)O (Octanoyl-[Dab]T[Dab][Dab][Dab][dBip]L[Dab][Dab]T; lactam 4-C) | 1 µg/mL (≈ 0.79 µM) | 8 µg/mL (≈ 6.32 µM) | 4 µg/mL (≈ 3.16 µM) | 8 µg/mL (≈ 6.32 µM) | 1 µg/mL (≈ 0.79 µM) | 1 µg/mL (≈ 0.79 µM) | 2 µg/mL (≈ 1.58 µM) | 119 µM | 16 µg/mL (≈ 12.6 µM) | 16 µg/mL (≈ 12.6 µM) | 0.5 µg/mL (≈ 0.395 µM) | 32 µg/mL (≈ 25.3 µM) | 32 µg/mL (≈ 25.3 µM)
